Experimental data: ChEMBL document CHEMBL5325438 (Eur J Med Chem, 2023)
Active and inactive are the calls of the source. Square brackets hold non-standard residues; d marks the D form. Peptide text beside a SMILES is read from it. * marks the point of attachment. Cav = NC(N)=NOCC[C@H](N)C(=O)O; Tle = CC(C)(C)[C@H](N)C(=O)O; X1 = C[C@@H](CCCCN)C(=O)*

Experiments:
[1] = Stability of compound in PBS buffer assessed as parent compound remaining at pH 2.0 incubated for 24 hrs by UV/Vis spectroscopic analysis; format: physicochemical; settings: read-out: Stability
In short: (§1)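 Peptide at 50 μM in PBS at pH 2.0 or 7.4, kept at 37 °C; short-term stability over 0–24 h followed by UV/Vis spectroscopy; % remaining reported.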

HepG2 [2] = assay: Cytotoxicity against human HepG2 cells assessed as reduction in cell viability at 100 uM incubated for 24 hrs by MTT assay relative to control; format: toxicity, cell-based; settings: hepg2, 24 h
In short: (§2)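 HepG2, MDA-MB-231 and HT-29 cells grown in DMEM/10% FBS with penicillin/streptomycin at 37 °C, 5% CO2. Exponential-phase cells seeded at 5000/well, left overnight, then exposed 24 h to peptide at 0.1–100 μM (from 1.0 mM PBS pH 7.4 stocks). Viability by MTT, as % of untreated control ± SD.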

[3] = Stability of compound in PBS buffer assessed as parent compound remaining at pH 7.4 incubated for 24 hrs by UV/Vis spectroscopic analysis; format: physicochemical; settings: read-out: Stability; in short: as §1
[4] = Toxicity in MPTP-induced parkinsons's disease BALB/c albino mouse model assessed as body weight loss at 10 mg/kg, ip preadministered with compound for 1 hrs followed by MPTP-addition and measured 5 days after first MPTP addition; format: organism-based; settings: in vivo, 121 h
In short: (§3)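 Male BALB/c mice (n = 5/group) given peptide 10 mg/kg i.p. daily for 5 days, each dose followed 60 min later by MPTP 30 mg/kg i.p.; saline controls. Body weight recorded on days 1, 5 and 10.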

[5] = Stability of compound in PBS buffer assessed as parent compound remaining at pH 7.4 measured after 30 days by RP-HPLC/UV/Vis spectroscopic analysis; format: physicochemical; settings: time 30 day, read-out: Stability
In short: (§4)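 Peptide at 50 μM in PBS at pH 2.0 or 7.4, stored at room temperature and 37 °C for 30 days; % peptide remaining reported.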

[6] = Stability of compound in PBS buffer assessed as parent compound remaining at pH 2.0 measured after 30 days by RP-HPLC/UV/Vis spectroscopic analysis; format: physicochemical; settings: time 30 day, read-out: Stability; in short: as §4
[7] = Permeability of compound in PBS buffer at pH 7.4 at 100 uM incubated for 4 hrs by PAMPA-BBB assay; format: ADME; settings: read-out: permeability
In short: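 PAMPA-BBB with peptide at 100 μM in PBS, donor and acceptor both pH 7.4, 4 h at room temperature. Effective permeability Pe (×10⁻⁶ cm/s) and −log Pe reported as mean ± SEM of three independent experiments.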

Mus musculus [8] = assay: (§5) Neuroprotective activity against MPTP-induced Parkinson's disease BALB/c albino mouse model assessed as restoration of step-through latency values at 10 mg/kg, ip preadministered with compound for 1 hrs followed by MPTP addition and measured 10 days after first MPTP addition by step-through passive avoidance test; format: functional, organism-based; settings: time 241.0 hrs
In short: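 Male BALB/c mice (8–10 weeks, 30–35 g), n = 5/group, were dosed i.p. once daily for 5 days with peptide (10 mg/kg), then MPTP (30 mg/kg) 60 min later; controls received saline or MPTP alone. On day 10, the latency to enter the dark compartment was recorded (cut-off 180 s). Data are mean ± SEM, analysed by one-way ANOVA/Dunnett versus saline and MPTP groups.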

MDA-MB-231 [9] = assay: Cytotoxicity against human MDA-MB-231 cells assessed as reduction in cell viability at 100 uM incubated for 24 hrs by MTT assay relative to control; format: toxicity, cell-based; settings: mda-mb-231, 24 h; in short: as §2
HepG2 [10] = assay: Cytotoxicity against human HepG2 cells assessed as reduction in cell viability at 0.1 to 100 uM incubated for 24 hrs by MTT assay; format: toxicity, cell-based; settings: hepg2, 24 h, dose 0.1-100 µM; in short: as §2
Mus musculus [11] = assay: Neuroprotective activity against MPTP-induced neurotoxicity in BALB/c albino mouse model assessed as alleviation of MPTP-induced nigrostriatal dopaminergic neuronal damage by measuring increase in number of TH-postivie neurons in substantia nigra at 10 mg/kg, ip preadministered with compound for 1 hrs followed by MPTP addition and measured 11 days after first MPTP addition by immunohistological staining analysis (reference value: 66 +/- 1.41%); format: functional; settings: time 265 hrs
In short: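 Same dosing as the behavioural study (peptide 10 mg/kg i.p., then MPTP 30 mg/kg i.p. 60 min later, 5 days; n = 5). Brains taken on day 11, fixed in 10% paraformaldehyde (pH 7.4, 0.1 M phosphate) overnight at 4 °C and paraffin-embedded. Substantia nigra sections stained with rabbit anti-TH (1:500). TH-positive cells counted, as % of saline control; ANOVA/Dunnett.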

[12] = Toxicity in MPTP-induced parkinsons's disease BALB/c albino mouse model assessed as body weight loss at 10 mg/kg, ip preadministered with compound for 1 hrs followed by MPTP-addition and measured 10 days after first MPTP addition; format: organism-based; settings: in vivo, 241 h; in short: as §3
Mus musculus [13] = assay: as §5, with “motor function by measuring increase in hanging time value” for “step-through latency values”, “hanging” for “step-through passive avoidance”, “test relative to control” for “test”; format: functional; settings: time 241 hrs
In short: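 Male BALB/c mice, 8–10 weeks old, 30–35 g, n = 5/group, trained 3 days on a horizontal wire (55 cm, 2.0 mm diameter, 37 cm high). Peptide 10 mg/kg i.p. daily for 5 days, with MPTP 30 mg/kg i.p. given 60 min later; saline controls. Hanging time tested on day 10; one-way ANOVA with Dunnett's test; mean ± SEM.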

HT-29 [14] = assay: Cytotoxicity against human HT-29 cells assessed as reduction in cell viability at 100 uM incubated for 24 hrs by MTT assay relative to control; format: toxicity, cell-based; settings: ht-29, 24 h; in short: as §2
HT-29 [15] = assay: Cytotoxicity against human HT-29 cells assessed as reduction in cell viability at 0.1 to 100 uM incubated for 24 hrs by MTT assay; format: toxicity, cell-based; settings: ht-29, 24 h, dose 0.1-100 µM; in short: as §2
MDA-MB-231 [16] = assay: Cytotoxicity against human MDA-MB-231 cells assessed as reduction in cell viability at 0.1 to 100 uM incubated for 24 hrs by MTT assay; format: toxicity, cell-based; settings: mda-mb-231, 24 h, dose 0.1-100 µM; in short: as §2
[17] = target: T1, Neurotensin receptor type 1 (Homo sapiens, UniProt P30989); assay: Binding affinity to human NTS1R assessed as dissociation constant
T1 sequence (P30989 whole entry): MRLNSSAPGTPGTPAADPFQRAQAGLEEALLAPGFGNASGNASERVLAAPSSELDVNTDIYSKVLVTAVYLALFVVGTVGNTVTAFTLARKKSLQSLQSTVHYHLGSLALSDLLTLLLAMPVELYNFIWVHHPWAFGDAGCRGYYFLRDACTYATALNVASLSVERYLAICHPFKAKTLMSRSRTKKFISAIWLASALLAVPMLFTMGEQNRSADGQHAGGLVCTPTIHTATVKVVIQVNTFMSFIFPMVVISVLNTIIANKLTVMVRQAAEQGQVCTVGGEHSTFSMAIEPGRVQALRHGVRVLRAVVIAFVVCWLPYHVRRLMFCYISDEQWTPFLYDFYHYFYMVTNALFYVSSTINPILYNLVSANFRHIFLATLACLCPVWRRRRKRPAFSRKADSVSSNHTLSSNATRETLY

[18] = target: T1, Neurotensin receptor type 1; assay: Agonist activity at human NTSR1 expressed in HEK293 cells assessed as Galphaq-mediated modulation of IP production incubated for 90 mins by IP-one HTRF assay; format: functional, cell-based
[19] = target: T1, Neurotensin receptor type 1; assay: Agonist activity at human NTSR1 expressed in HEK293 cells assessed as Galphaq-mediated modulation of IP production by measuring maximal efficacy incubated for 90 mins by IP-one HTRF assay relative to full effect of (2S)-2-[[(2S,3S)-2-[[(2S)-2-[[(2S)-1-[(2S)-2-[[(2S)-2-amino-5-guanidino-pentanoyl]amino]-5-guanidino-pentanoyl]pyrrolidine-2-carbonyl]amino]-3-(4-hydroxyphenyl)propanoyl]amino]-3-methyl-pentanoyl]amino]-4-methyl-pentanoic acid; format: functional, cell-based; settings: filed as agonist
Homo sapiens = species on record: Homo sapiens; assay: Selectivity index, ratio of Ki for human NTSR1 transfected in HEK293 cells in the presence of [Leu3H]NT(8-13) to Ki for human NTSR2 transfected in HEK293 cells in the presence of [Leu3H]NT(8-13); format: cell-based
In short: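 Membranes from HEK293(T) cells transiently transfected with hNTS1R or hNTS2R; competition binding against [³H]NT(8–13). IC50 from nonlinear regression, converted to Ki by Cheng–Prusoff; protein by Lowry. Means ± SEM of three (NTS1R) or four to five (NTS2R) experiments, each in triplicate. SI = Ki(NTS1R)/Ki(NTS2R).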

[20] = target: Neurotensin receptor type 2 (Homo sapiens, UniProt O95665); assay: Binding affinity to human NTSR2 transfected in HEK293 cells assessed as inhibition constant incubated for 60 mins in the presence of [Leu3H]NT(8-13) by radioligand competition binding assay; format: cell-based
Neurotensin receptor type 2, sequence (O95665 whole entry): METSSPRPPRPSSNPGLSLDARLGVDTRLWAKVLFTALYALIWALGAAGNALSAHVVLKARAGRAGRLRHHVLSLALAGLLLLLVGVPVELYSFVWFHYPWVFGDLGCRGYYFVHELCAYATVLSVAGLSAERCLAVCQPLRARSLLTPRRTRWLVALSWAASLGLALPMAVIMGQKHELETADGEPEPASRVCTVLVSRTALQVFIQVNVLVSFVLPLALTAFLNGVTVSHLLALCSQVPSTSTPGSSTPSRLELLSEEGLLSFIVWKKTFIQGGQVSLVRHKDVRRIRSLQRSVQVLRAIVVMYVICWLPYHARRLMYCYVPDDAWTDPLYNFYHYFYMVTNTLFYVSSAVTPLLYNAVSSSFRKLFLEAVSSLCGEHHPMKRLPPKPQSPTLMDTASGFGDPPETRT
In short: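 IC50 from nonlinear regression, converted to Ki by Cheng–Prusoff; protein by Lowry. Means ± SEM of three (NTS1R) or four to five (NTS2R) experiments, each in triplicate. SI = Ki(NTS1R)/Ki(NTS2R).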

[21] = target: T1, Neurotensin receptor type 1; assay: Binding affinity to human NTSR1 transfected in HEK293 cells assessed as inhibition constant incubated for 60 mins in the presence of [Leu3H]NT(8-13) by radioligand competition binding assay; format: cell-based

Compound	remaining at 24 h [1] [%]	viability (HepG2 [2]) [%]	remaining at 24 h [3] [%]	remaining at 720 h [5] [%]	remaining at 720 h [6] [%]	Papp at 4 h, 100 µM [7] [×10⁻⁶ cm/s]	viability (MDA-MB-231 [9]) [%]	Activity (HepG2 [10])	viability (HT-29 [14]) [%]	Activity (HT-29 [15])	Activity (MDA-MB-231 [16])	EC50 [18] [nM]	Emax [19] [%]	Ki [20] [nM]	Ki [21] [nM]	further results
CC[C@H](C)[C@H](NC(=O)[C@H](Cc1ccc(O)cc1)NC(=O)[C@@H]1CCCN1C(=O)[C@H](CCCNC(=N)N)NC(=O)[C@@H](N)CCCNC(=N)N)C(=O)N[C@@H](CC(C)C)C(=O)O	100	96	100	100	> 97	0.64	93.3	Non-Toxic	90.7	Non-Toxic	Non-Toxic	–	–	–	–	Activity [4]: Toxic; Activity (Mus musculus [8]): Active; Activity (Mus musculus [11]): 77.5%; Activity [12]: Non-Toxic; Activity (Mus musculus [13]): 31%
CC(C)C[C@H](NC(=O)[C@@H](NC(=O)[C@H](Cc1ccc(O)cc1)NC(=O)[C@@H]1CCCN1C(=O)[C@H](CCCNC(=N)N)NC(=O)[C@@H](C)CCCCN)C(C)(C)C)C(=O)O (X1-RPY[Tle]L-OH)	–	–	–	–	–	–	–	–	–	–	–	–	–	–	–	Kd [17]: 5.71 nM
CC[C@H](C)[C@H](NC(=O)[C@H](Cc1ccc(O)cc1)NC(=O)[C@@H]1CCCN1C(=O)[C@H](CCON=C(N)N)NC(=O)[C@@H](N)CCCCN)C(=O)N[C@@H](CC(C)C)C(=O)O (H-K[Cav]PYIL-OH)	100	95.1	100	> 100	> 97	2.81	97.3	–	94.6	–	–	0.82	97	6.5	6.9	Activity [4]: Toxic; Activity (Mus musculus [8]): Active; Ratio Ki (Homo sapiens): 1.06; Activity (Mus musculus [11]): 90%; Activity [12]: Non-Toxic; Activity (Mus musculus [13]): 87%
CC[C@H](C)[C@H](NC(=O)[C@H](Cc1ccc(O)cc1)NC(=O)[C@@H]1CCCN1C(=O)[C@H](CCCCN)NC(=O)[C@@H](N)CCON=C(N)N)C(=O)N[C@@H](CC(C)C)C(=O)O (H-[Cav]KPYIL-OH)	–	–	–	–	–	–	–	Non-Toxic	–	Non-Toxic	Non-Toxic	0.85	99	14	15	Ratio Ki (Homo sapiens): 1.07
CC[C@H](C)[C@H](NC(=O)[C@H](Cc1ccc(O)cc1)NC(=O)[C@@H]1CCCN1)C(=O)N[C@@H](CC(C)C)C(=O)O (H-PYIL-OH)	–	–	–	–	–	–	–	Non-Toxic	–	Non-Toxic	Non-Toxic	3200	100	> 50000	> 50000	–
CC[C@H](C)[C@H](NC(=O)[C@H](Cc1ccc(O)cc1)NC(=O)[C@@H]1CCCN1C(=O)[C@H](CCON=C(N)N)NC(=O)[C@@H](N)CCON=C(N)N)C(=O)N[C@@H](CC(C)C)C(=O)O	–	–	–	–	–	–	–	Non-Toxic	–	Non-Toxic	Non-Toxic	–	–	–	–	–
CC[C@H](C)[C@H](NC(=O)[C@H](Cc1ccc(O)cc1)NC(=O)[C@@H]1CCCN1C(=O)[C@H](CCON=C(N)N)NC(=O)[C@@H](N)CCCN=C(N)N)C(=O)N[C@@H](CC(C)C)C(=O)O	100	99.8	100	> 95	> 94	0.89	97.7	–	88.9	–	–	–	–	–	–	–
CC[C@H](C)[C@H](NC(=O)[C@H](Cc1ccc(O)cc1)NC(=O)[C@@H]1CCCN1C(=O)[C@H](CCCN=C(N)N)NC(=O)[C@@H](N)CCON=C(N)N)C(=O)N[C@@H](CC(C)C)C(=O)O	–	–	–	–	–	–	–	Non-Toxic	–	Non-Toxic	Non-Toxic	–	–	–	–	–
